Values after ≈ are worked out from the molar mass of the structure shown.
Legend:
Assay type in all cases: functional
Streptococcus pneumoniae [1] = assay: Antibacterial activity against wild type Streptococcus pneumoniae M4 NCTC 7465 type 1 by standardized agar doubling dilution method in presence of 20 ug/ml reserpine efflux pump inhibitor
Outline: (§1)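 MIC by agar doubling dilution following BSAC guidelines. Strains grown in brain heart infusion broth 24 h at 37°C in 5% CO2. Where an efflux pump inhibitor applies, MIC redetermined with reserpine at 20 μg/ml or sodium orthovanadate at 50 μM. Synergy taken as a fall in MIC of ≥2 dilutions with inhibitor present. Dye resistance defined relative to R6 (both dyes ≥2 dilutions higher).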

Streptococcus pneumoniae [2] = assay: Antibacterial activity against dye-resistant Streptococcus pneumoniae by standardized agar doubling dilution method; outline: as §1
Streptococcus pneumoniae [3] = assay: Antibacterial activity against wild type Streptococcus pneumoniae M3 NCTC 7466 type 2 by standardized agar doubling dilution method in presence of 20 ug/ml reserpine efflux pump inhibitor; outline: as §1
Streptococcus pneumoniae [4] = assay: Antibacterial activity against wild type Streptococcus pneumoniae M4 NCTC 7465 type 1 by standardized agar doubling dilution method; outline: as §1
Streptococcus pneumoniae [5] = assay: Antibacterial activity against fluoroquinolone, dye-resistant Streptococcus pneumoniae by standardized agar doubling dilution method; outline: as §1
Streptococcus pneumoniae [6] = assay: Antibacterial activity against fluoroquinolone, dye-resistant Streptococcus pneumoniae by standardized agar doubling dilution method in presence of 20 ug/ml reserpine efflux pump inhibitor; outline: as §1
Streptococcus pneumoniae [7] = assay: Antibacterial activity against wild type Streptococcus pneumoniae R6 by standardized agar doubling dilution method; outline: as §1
Streptococcus pneumoniae [8] = assay: Antibacterial activity against fluoroquinolone-resistant Streptococcus pneumoniae by standardized agar doubling dilution method in presence of 20 ug/ml reserpine efflux pump inhibitor; outline: as §1
Streptococcus pneumoniae [9] = assay: Antibacterial activity against fluoroquinolone-resistant Streptococcus pneumoniae by standardized agar doubling dilution method; outline: as §1
Streptococcus pneumoniae [10] = assay: Antibacterial activity against fluoroquinolone, dye-susceptible Streptococcus pneumoniae by standardized agar doubling dilution method in presence of 20 ug/ml reserpine efflux pump inhibitor; outline: as §1
Streptococcus pneumoniae [11] = assay: Antibacterial activity against wild type Streptococcus pneumoniae M3 NCTC 7466 type 2 by standardized agar doubling dilution method; outline: as §1
Streptococcus pneumoniae [12] = assay: Antibacterial activity against dye-resistant Streptococcus pneumoniae by standardized agar doubling dilution method in presence of 20 ug/ml reserpine efflux pump inhibitor; outline: as §1
Streptococcus pneumoniae [13] = assay: Antibacterial activity against fluoroquinolone, dye-susceptible Streptococcus pneumoniae by standardized agar doubling dilution method; outline: as §1
Streptococcus pneumoniae [14] = assay: Antibacterial activity against wild type Streptococcus pneumoniae R6 by standardized agar doubling dilution method in presence of 20 ug/ml reserpine efflux pump inhibitor; outline: as §1

`CCn1cc(C(=O)O)c(=O)c2cc(F)c(N3CCNCC3)cc21` [NORFLOXACIN] was tested, and the MIC (Streptococcus pneumoniae [1]) was 4 µg/mL, the MIC (Streptococcus pneumoniae [2]) was 4 µg/mL (≈ 12.5 µM) and the MIC90 (Streptococcus pneumoniae [2]) was 4 µg/mL (≈ 12.5 µM). For the same molecule, the MIC (Streptococcus pneumoniae [3]) was 2 µg/mL, the MIC (Streptococcus pneumoniae [4]) was 8 µg/mL (≈ 25.1 µM) and the MIC90 (Streptococcus pneumoniae [5]) was 32 µg/mL (≈ 100 µM). For the same molecule, the MIC90 (Streptococcus pneumoniae [6]) was 8 µg/mL, the MIC (Streptococcus pneumoniae [7]) was 4 µg/mL (≈ 12.5 µM) and the MIC90 (Streptococcus pneumoniae [8]) was 8 µg/mL. For the same molecule, the MIC90 (Streptococcus pneumoniae [9]) was 32 µg/mL (≈ 100 µM), the MIC (Streptococcus pneumoniae [10]) was 1 µg/mL and the MIC90 (Streptococcus pneumoniae [10]) was 1 µg/mL. It also gave an MIC (Streptococcus pneumoniae [11]) of 4 µg/mL (≈ 12.5 µM), an MIC (Streptococcus pneumoniae [12]) of 1 µg/mL and an MIC90 (Streptococcus pneumoniae [12]) of 1 µg/mL. The MIC90 (Streptococcus pneumoniae [13]) was 4 µg/mL (≈ 12.5 µM) and the MIC (Streptococcus pneumoniae [14]) was 2 µg/mL.

Source: ChEMBL document CHEMBL1687824, “Overexpression of patA and patB, which encode ABC transporters, is associated with fluoroquinolone resistance in clinical isolates of Streptococcus pneumoniae” (2011)
